Values after ≈ are worked out from the molar mass of the structure shown.
What was measured:
Staphylococcus aureus [1] = assay: Antibacterial activity against hospital-associated methicillin-resistant Staphylococcus aureus COL after 20 hrs by CLSI microdilution assay; type: functional
Staphylococcus aureus [2] = assay: Antibacterial activity against methicillin-susceptible Staphylococcus aureus ATCC 25923 at 5 ug after 18 to 20 hrs by CLSI disk diffusion assay; type: functional; conditions: read-out: DIZ
In short: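 Mueller-Hinton agar, 4 mm deep, swabbed with PBS-diluted overnight TSB culture (~10^8 CFU/mL). Paper disk (6 mm) loaded with compound in DMSO, incubated 37 °C in ambient air. Complete inhibition zone diameter read from plate back with callipers; 6 mm means no inhibition. At least three independent experiments, mean with standard error.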

Staphylococcus aureus [3] = assay: Antibacterial activity against methicillin-resistant Staphylococcus aureus USA300 at 5 ug after 18 to 20 hrs by CLSI disk diffusion assay; type: functional; conditions: read-out: DIZ
In short: (§1)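 Disk diffusion on 4 mm Mueller-Hinton agar swabbed with about 10^8 CFU/mL suspension in PBS; 6 mm paper disk loaded with 5 µg compound in DMSO; 37 °C ambient air for 18–20 h; diameter of the complete inhibition zone measured in mm with callipers from the plate back; at least three independent experiments, mean with standard error; 6 mm means no inhibition.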

Staphylococcus aureus [4] = assay: Antibacterial activity against hospital-associated methicillin-resistant Staphylococcus aureus COL at 5 ug after 18 to 20 hrs by CLSI disk diffusion assay; type: functional; conditions: read-out: DIZ; in short: as §1
Staphylococcus aureus [5] = assay: Bactericidal activity against methicillin-susceptible Staphylococcus aureus ATCC 29213 preincubated for 20 hrs followed by agar plating and measured after 18 to 20 hrs; type: functional
In short: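 Broth microdilution per CLSI guideline. Compounds diluted 2-fold in MHB from 100 mM DMSO stocks. Inoculum ~10^5 CFU/mL final, from overnight TSB culture diluted in PBS. Plates incubated at 37 °C. Wells without growth by optical density spread on TSA and incubated at 37 °C. MBC is the lowest concentration giving no colonies. At least triplicate.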

Staphylococcus aureus [6] = assay: Bactericidal activity against methicillin-resistant Staphylococcus aureus USA300 preincubated for 20 hrs followed by agar plating and measured after 18 to 20 hrs; type: functional
In short: (§2)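 MBC taken from broth microdilution (final about 10^5 CFU/mL, Mueller-Hinton broth, 37 °C for 20 h). Clear wells (basal optical density) were spread on TSA plates and incubated at 37 °C for 18–20 h. The lowest concentration giving no colonies is reported. At least triplicate.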

A549 = assay: Cytotoxicity against human A549 cells after 24 to 48 hrs by fluorescence-based assay; type: cell-based
In short: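 A549 cells, ~10^4 per well in DMEM, given 2-fold serial dilutions of compound (DMSO stock diluted in DMEM). Incubated at 37 °C, 5% CO2. PrestoBlue added for 1 h, then fluorescence read at excitation 535 nm and emission 610 nm as a measure of viable cells.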

Staphylococcus aureus [7] = assay: Bactericidal activity against hospital-associated methicillin-resistant Staphylococcus aureus COL preincubated for 20 hrs followed by agar plating and measured after 18 to 20 hrs; type: functional; in short: as §2
Staphylococcus aureus [8] = assay: Antibacterial activity against methicillin-susceptible Staphylococcus aureus ATCC 29213 after 20 hrs by CLSI microdilution assay; type: functional; conditions: ATCC 29213, 20 h
Staphylococcus aureus [9] = assay: Antibacterial activity against methicillin-resistant Staphylococcus aureus USA300 after 20 hrs by CLSI microdilution assay; type: functional; conditions: USA300, 20 h
Staphylococcus aureus [10] = assay: Synergistic antibacterial activity against methicillin-resistant Staphylococcus aureus USA300 assessed as fractional inhibitory concentration index in presence of sulfamethoxazole after 18 hrs by broth microdilution-based checkerboard titration assay; type: functional
Staphylococcus aureus [11] = assay: Synergistic antibacterial activity against methicillin-susceptible Staphylococcus aureus ATCC 29213 assessed as fractional inhibitory concentration index in presence of sulfamethoxazole after 18 hrs by broth microdilution-based checkerboard titration assay; type: functional
Staphylococcus aureus [12] = assay: Synergistic antibacterial activity against methicillin-susceptible Staphylococcus aureus ATCC 29213 in presence of sulfamethoxazole after 20 hrs by broth microdilution-based checkerboard titration assay; type: functional
Staphylococcus aureus [13] = assay: Potentiation of sulfamethoxazole-mediated antibacterial activity against hospital-associated methicillin-resistant Staphylococcus aureus COL assessed as sulfamethoxazole MIC after 20 hrs by CLSI microdilution assay (reference value: 200 microg/ml); type: functional
Staphylococcus aureus [14] = assay: Synergistic antibacterial activity against methicillin-resistant Staphylococcus aureus USA300 in presence of sulfamethoxazole after 20 hrs by broth microdilution-based checkerboard titration assay; type: functional
Staphylococcus aureus [15] = assay: Potentiation of sulfamethoxazole-mediated antibacterial activity against methicillin-susceptible Staphylococcus aureus ATCC 29213 assessed as sulfamethoxazole MIC after 20 hrs by CLSI microdilution assay (reference value: 100 microg/ml); type: functional; conditions: ATCC 29213, 20 h
Staphylococcus aureus [16] = assay: Synergistic antibacterial activity against hospital-associated methicillin-resistant Staphylococcus aureus COL in presence of sulfamethoxazole after 20 hrs by broth microdilution-based checkerboard titration assay; type: functional
Staphylococcus aureus [17] = assay: Potentiation of sulfamethoxazole-mediated antibacterial activity against methicillin-resistant Staphylococcus aureus USA300 assessed as sulfamethoxazole MIC after 20 hrs by CLSI microdilution assay (reference value: 100 microg/ml); type: functional; conditions: USA300, 20 h
Staphylococcus aureus [18] = assay: Synergistic antibacterial activity against hospital-associated methicillin-resistant Staphylococcus aureus COL assessed as fractional inhibitory concentration index in presence of sulfamethoxazole after 18 hrs by broth microdilution-based checkerboard titration assay; type: functional

SMILES	MIC (Staphylococcus aureus [1]) [µg/mL]	zone of inhibition at 5 µg/disc (Staphylococcus aureus [2]) [mm]	zone of inhibition at 5 µg/disc (Staphylococcus aureus [3]) [mm]	zone of inhibition at 5 µg/disc (Staphylococcus aureus [4]) [mm]	MBC (Staphylococcus aureus [5]) [µg/mL]	MBC (Staphylococcus aureus [6]) [µg/mL]	IC50 (A549) [µM]	MBC (Staphylococcus aureus [7]) [µg/mL]	MIC (Staphylococcus aureus [8]) [µg/mL]	MIC (Staphylococcus aureus [9]) [µg/mL]	fractional inhibitory concentration index (FICI) (Staphylococcus aureus [10])	fractional inhibitory concentration index (FICI) (Staphylococcus aureus [11])	FIC (Staphylococcus aureus [12])	MIC (Staphylococcus aureus [13]) [µg/mL]	FIC (Staphylococcus aureus [14])	MIC (Staphylococcus aureus [15]) [µg/mL]	FIC (Staphylococcus aureus [16])	MIC (Staphylococcus aureus [17]) [µg/mL]	fractional inhibitory concentration index (FICI) (Staphylococcus aureus [18])
COc1ccc(Cc2cnc(N)nc2N)cc1OC [DIAVERIDINE]	10 (≈ 38.4 µM)	8.81	6	6	5 (≈ 19.2 µM)	10 (≈ 38.4 µM)	> 1000	20 (≈ 76.8 µM)	5 (≈ 19.2 µM)	5 (≈ 19.2 µM)	–	–	–	–	–	–	–	–	–
COc1cc(Cc2cnc(N)nc2N)cc(Br)c1OC	5 (≈ 14.7 µM)	17.4	20.4	6	1.25 (≈ 3.69 µM)	1.25 (≈ 3.69 µM)	321	5 (≈ 14.7 µM)	1.25 (≈ 3.69 µM)	1.25 (≈ 3.69 µM)	0.18	0.12	0.06	12.5	0.06	6.25	0.06	6.25	0.12
COc1cc(Cc2cnc(N)nc2N)cc(Cl)c1OC	5 (≈ 17 µM)	15.1	18.1	6	1.25 (≈ 4.24 µM)	2.5 (≈ 8.48 µM)	467	10 (≈ 33.9 µM)	1.25 (≈ 4.24 µM)	2.5 (≈ 8.48 µM)	0.12	0.12	0.06	12.5	0.06	6.25	0.06	6.25	0.12

Reference: ChEMBL document CHEMBL4270522, “Halogenated trimethoprim derivatives as multidrug-resistant Staphylococcus aureus therapeutics” (Bioorg Med Chem, 2018)
